Results as given in PubChem BioAssay AID743214 (The Scripps Research Institute Molecular Screening Center, 2013).
Among all 2,100 compounds or so, about 10 (0.5%) were called active. The list is a sample of the results. A number with no mark means an inactive call.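 The calls were made as follows: active = mean triplicate inhibition above the solvent-only control wells' mean plus 3 SD (cut at about 12% in these data); inactive = the rest.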

target: Disintegrin and metalloproteinase domain-containing protein 17 (Homo sapiens) (UniProt P78536); experiment: inhibition of ADAM17 peptide cleavage – biochemical, QFRET, high throughput, counter-screen for ADAM10 exosite inhibitor project (AID 743214); settings: EDANS fluorescence, at 6.95 µM, active compounds read high;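 also: 0% = DMSO wells and 100% = marimastat wells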
In short: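 Assay system – ADAM17 protease with quenched-FRET EDANS/DABCYL peptide substrate · Amount – ADAM17 2X stock, 20 nM · Schedule – 30 min compound–enzyme preincubation, then 3 h reaction, both 25 °C · Measured by – EDANS fluorescence 359/460 nm · Read-out – percent inhibition of ADAM17 cleavage · Replicates – each compound tested in triplicate wells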

Chain of Disintegrin and metalloproteinase domain-containing protein 17 (Homo sapiens) (P78536 215-824 limits assumed): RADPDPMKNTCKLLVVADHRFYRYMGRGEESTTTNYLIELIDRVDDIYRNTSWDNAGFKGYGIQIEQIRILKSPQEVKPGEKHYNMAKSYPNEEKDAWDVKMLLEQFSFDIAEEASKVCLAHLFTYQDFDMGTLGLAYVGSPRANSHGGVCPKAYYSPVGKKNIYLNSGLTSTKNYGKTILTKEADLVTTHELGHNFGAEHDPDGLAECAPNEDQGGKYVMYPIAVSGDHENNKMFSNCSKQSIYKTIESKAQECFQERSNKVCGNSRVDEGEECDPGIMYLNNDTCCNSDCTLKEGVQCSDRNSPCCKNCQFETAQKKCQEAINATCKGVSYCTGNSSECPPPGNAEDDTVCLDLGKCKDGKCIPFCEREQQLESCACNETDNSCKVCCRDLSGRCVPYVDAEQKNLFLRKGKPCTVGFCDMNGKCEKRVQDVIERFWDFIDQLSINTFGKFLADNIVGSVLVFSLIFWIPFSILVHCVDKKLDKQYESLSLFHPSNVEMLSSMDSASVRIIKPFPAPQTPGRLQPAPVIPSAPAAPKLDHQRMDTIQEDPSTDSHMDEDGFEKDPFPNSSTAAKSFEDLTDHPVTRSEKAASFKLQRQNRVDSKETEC

| SMILES | inhibition [%] |
| --- | --- |
| Cn1c(CNc2nc(-c3ccccc3)cs2)nnc1SCC(=O)c1ccccc1 | 0.06 |
| COc1ccc(C(CCN(Cc2ccc(OC)c(OC)c2)C(=O)CCl)c2ccccc2)cc1 (stereo unspecified) | 1.03 |
| CCOc1cc(/C=N/NC(=O)c2cc(-c3ccccc3)nc3ccccc23)ccc1O | 4.94 |
| O=C(CSC1=NCCS1)Nc1nc(-c2ccccc2)cs1 | 0.66 |
| COc1ccc(OCCCn2cccc2/C=C2/C(=N)N3OC(C)=CC3=NC2=O)cc1 | 0.03 |
| Cc1ccc(/C=N/NC(=O)CSc2nc3ccccc3o2)cc1 | 0.11 |
| COc1cc(/C=C2/SC(=S)N(Cc3ccccc3)C2=O)cc(OC)c1O | 3.03 |
| CN(C)S(=O)(=O)c1cccc(NC(=O)COC(=O)C2(c3ccccc3F)CCCC2)c1 | 0.96 |
| N/C(Cc1ccc([N+](=O)[O-])cc1)=N\OC(=O)COc1ccc2ccccc2c1 | 1.74 |
| O=C1NC(Nc2nc3ccccc3s2)(C(F)(F)F)C(=O)N1C1CCCCC1 (stereo unspecified) | 0.94 |
| COc1cc(C2CC(=O)N3CN(Cc4ccccc4)CSC3=C2C#N)ccc1OCc1ccccc1 (stereo unspecified) | 2.1 |
| O=C(OCc1ccc(-c2ccccc2)cc1)c1cccc(O)c1 | 4.02 |
| COC(=O)[C@@]12C[C@@H](CC(=O)NCCCCc3ccccc3)C(=O)N(CCc3ccc(OC)c(OC)c3)C1=CCC(C)(C)C2 | 0.87 |
| COc1cc(Cl)c(S(=O)(=O)N2CCN(Cc3ccc4c(c3)OCO4)CC2)cc1Cl | 1.24 |
| CCOc1ccc(Nc2oc(Cc3ccccc3)nc2C#N)cc1 | 1.58 |
| CCOc1ccc(Br)cc1S(=O)(=O)Nc1ccc(C(=O)OC(C)C(=O)N(C)c2ccccc2)cc1 (stereo unspecified) | 2.71 |
| C=CCC[C@@H](Cc1ccc(F)cc1)C(=O)O[C@H](CNC(=O)[C@H](CC=C)CC(=O)N(CCO)Cc1ccccc1)c1ccccc1 | 3.84 |
| O=C(Cc1ccc(Cl)c(Cl)c1)Nc1ccc(SC(F)F)cc1 | 2.25 |
| CC(C)(C)c1ccc(S(=O)(=O)NCC2CCN(C(=O)C(=O)c3cc4ccccc4o3)CC2)cc1 | 1.76 |
| COc1ccc(Cl)cc1NC(=O)COC(=O)C(CC(C)C)N1C(=O)C2CC=CCC2C1=O (stereo unspecified) | 0.79 |
| CC(C)(C)c1ccc(C(=O)Nc2cc(Cl)c(Br)cc2C(=O)O)cc1 | 0.16 |
| CCCCCc1c(-c2ccc(OC)c(OC)c2)ncn1CCc1ccccc1OC | 1.69 |
| Cc1ccc(NS(=O)(=O)c2ccc(C)c(NC(=O)COc3ccc4ccccc4c3)c2)c(C)c1 | 4.43 |
| COc1ccc(NS(=O)(=O)c2ccc(C)c(C(=O)NNC(=O)c3csc(N4CCOCC4)n3)c2)cc1 | 1.55 |

| SMILES | inhibition [%] |
| --- | --- |
| O=C(COC(=O)CCCSc1nc2ccccc2[nH]1)Nc1ccc(Oc2ccccc2)cc1 | 3.79 |
| Cc1cccc(CCNS(=O)(=O)c2ccc(S(=O)(=O)NC3CCCC3)cc2)c1 | -0.14 |
| O=C(CSCc1ccc(Br)cc1)Nc1ccc(S(=O)(=O)N2CCCCCC2)cc1 | 3.71 |
| O=Cc1cn(CCOc2ccc(F)cc2)c2ccccc12 | -0.11 |
| O=C(Nc1cccc(S(=O)(=O)Nc2ccc(Cl)cc2)c1)c1ccc2c(c1)OCCO2 | 2.96 |
| COc1cccc(NC(=O)CN2CCN(c3nc(-c4cccc(OC)c4)cs3)CC2)c1 | 2.32 |
| Cc1ccc(NC(=O)c2nc[nH]c2C(=O)N[C@@H](CCCCNC(=O)OC(C)(C)C)C(=O)OC(C)(C)C)cc1 | 3.32 |
| S=c1[nH]cc(-c2ccc(Cl)cc2)n1-c1ccccc1 | 0.72 |
| CCC1(C)Cc2c(sc3nnn(CC(=O)Nc4ccc(Cl)cc4)c(=O)c23)CO1 (stereo unspecified) | 1.24 |
| CC(C)(C)N1C(=O)[C@H]2[C@@H](c3ccc(Br)cc3)N3C(=O)N(c4cccc(Cl)c4)C(=O)[C@@]3(C)[C@H]2C1=O | 0.76 |
| Cc1ccc(S(=O)(=O)N(CC(=O)Nc2cccnc2)c2ccc(Br)cc2)cc1 | 0.35 |
| O=C(NCCc1ccc(Cl)cc1Cl)c1cc([N+](=O)[O-])c[nH]c1=O | 0.13 |
| O=S(=O)(c1cccc(S(=O)(=O)N2CCC(n3nnc4ccccc43)CC2)c1)N1CCCCC1 | 0.16 |
| C#CCN(C[C@H]1[C@H](OC(=O)NC2CCCC2)[C@H](OC(=O)NC2CCCC2)C[C@H]2C(=O)N(c3ccccc3)C(=O)[C@@H]12)S(=O)(=O)c1ccc(C)cc1 | 1.32 |
| COc1ccc([C@@H]2[C@@H]3C(=O)N(C(C)(C)C)C(=O)[C@@H]3[C@]3(Cc4ccccc4)C(=O)N(c4cccc(Br)c4)C(=O)N23)cc1 | 2.34 |
| O=C(CC(O)(C(F)(F)F)C(F)(F)F)Nc1ccc(Cl)c(Cl)c1 | 1.21 |
| O=S(=O)(c1ccccc1)N(Cc1cccc(F)c1)c1ccccc1 | 0.96 |
| C=C(C)COc1ccc(-c2n[nH]c(C)c2-c2ccccc2)c(O)c1 | 3.15 |
| COc1ccc(C(N)c2csc(NC(=O)Nc3cccc(C(F)(F)F)c3)n2)cc1 (stereo unspecified) | 1.65 |
| COC(=O)C1NN=C(C(=O)c2ccc(Br)cc2)C1c1cccc(Br)c1 (stereo unspecified) | 1.16 |
| CCC(C(=O)OCC(=O)Nc1ccccc1-c1ccccc1)c1ccccc1 (stereo unspecified) | 1.36 |
| COc1cccc(C2CC(c3ccccc3)=NN2S(=O)(=O)c2ccccc2)c1OC (stereo unspecified) | 1.14 |
| Cc1ccc(S(=O)(=O)N2CCN(C(=O)COC(=O)c3c(C)cc(C)cc3C)CC2)c(C)c1 | 1.25 |
| CC(N=Cc1nc(-c2ccccc2)oc1O)c1ccccc1 (stereo unspecified) | 1.57 |

| SMILES | inhibition [%] |
| --- | --- |
| Cc1cccc(C2c3[nH]c4ccccc4c3CCN2C(=O)c2cc(-c3cccn3C)n[nH]2)n1 (stereo unspecified) | 2.55 |
| COc1ccc([C@H]2CC(=O)C=C(c3ccc(OC(F)(F)F)cc3)C2)cc1OC | 0.8 |
| O=C(CC1SC(=Nc2ccccc2)N(Cc2ccccn2)C1=O)Nc1cccc(Cl)c1 (stereo unspecified) | 2.48 |
| COc1cc(/C=N/O)cc(Br)c1OS(=O)(=O)c1ccc(C)cc1 | 0.97 |
| CC(C)C(=O)Nc1cccc(NC(=S)NC(=O)C(c2ccccc2)c2ccccc2)c1 | 3.08 |
| CC(C)(C)OC(=O)N1CCC(NC(=O)c2[nH]cnc2C(=O)N[C@@H](Cc2ccccc2)C(=O)OCc2ccccc2)CC1 | 3.26 |
| CCOc1ccc(N2C(=O)CC(N(CCc3ccc(OC)c(OC)c3)C(=S)Nc3ccccc3)C2=O)cc1 (stereo unspecified) | 0.25 |
| CCCC(=O)n1nc(NCc2ccc(OC)cc2)nc1NCc1ccc(OC)cc1 | 2.02 |
| O=C(/C=C/c1ccc(F)cc1)NC(=S)NNC(=O)c1cccnc1 | 0.5 |
| COc1cccc(NC(=O)C2C(c3ccccc3)C2(Cl)Cl)c1 (stereo unspecified) | 1 |
| CC1(C)C=Cc2c(ccc3c2OC[C@@H](c2ccc(O)cc2O)C3)O1 | 2.8 |
| Cc1ccc(C)c(NC(=S)NNC(=O)c2csc(C)c2)c1 | 2.16 |
| COc1ccc(S(=O)(=O)N2CCN(C(C)C(=O)Nc3ccc(C(C)C)cc3)CC2)cc1 (stereo unspecified) | 1.3 |
| COc1ccc(C(=O)NNC(=S)NC(=O)c2ccccc2)cc1 | 0.42 |
| O=C1[C@H]2[C@@H](c3ccc(F)cc3)N3C(=O)N(c4ccc(C(F)(F)F)cc4)C(=O)[C@@]3(Cc3ccccc3)[C@H]2C(=O)N1C1CCCCC1 | 2.35 |
| COc1cccc(CC2(CO)CCCN(Cc3ccc(OC(F)F)cc3)C2)c1 (stereo unspecified) | 0.36 |
| CC(C)Oc1cc(F)ccc1-c1cc(C(=O)Nc2cccc(Cl)c2)[nH]n1 | 2.81 |
| CCOc1cc(NC(=O)c2ccccc2C(=O)O)c(OCC)cc1NC(=O)c1ccccc1F | 2.06 |
| Cc1csc(NC(=S)Nc2cccc(Cl)c2)n1 | 2.94 |
| O=C(NC(Cc1c[nH]c2ccccc12)C(=O)N/N=C/c1ccc(Br)cc1)c1cccs1 (stereo unspecified) | 3.25 |
| Cc1cc(C)cc(NS(=O)(=O)c2ccc(Oc3ncc(C(F)(F)F)cc3Cl)cc2)c1 | 5.19 |
| Cc1ccc(N(NC(=O)C(C)(C)O)C(=O)c2ccccc2)cc1C | -0.31 |
| O=C1[C@H]2[C@@H](c3ccc(C(F)(F)F)cc3)N[C@]3(CCCN(Cc4ccc(Br)cc4)C3=O)[C@H]2C(=O)N1Cc1ccccc1 | 2.47 |
| Cc1[nH]c2ccccc2c1C(=O)COC(=O)c1c(-c2ccccc2)noc1C | 2.46 |

| SMILES | inhibition [%] |
| --- | --- |
| CC1(Cc2cccc(C#N)c2)C(=O)Nc2ccc(-c3cccc(C(F)(F)F)c3)cc21 (stereo unspecified) | 2.64 |
| Cc1ccc(OCc2nnc(SC/C=C/c3ccccc3)n2Cc2ccco2)cc1 | 2.07 |
| Cc1ccccc1-n1c(SCC(=O)Nc2cccc3ccccc23)nc(O)cc1=O | 0.79 |
| O=C(CNC(=O)c1ccc(Cl)cc1Cl)NCC(=O)Nc1ccccc1N1CCOCC1 | -0.05 |
| Cc1cnc(C(=O)OCc2c(C)cc(C(C)(C)C)cc2C)cn1 | 0.19 |
| Cc1cc(C)cc(NC(=O)CSCc2cnn(-c3ccccc3)c2-n2cccc2)c1 | 1.7 |
| c1ccc2c(CCN3CCNC[C@H]3Cc3cccc4ccccc34)cccc2c1 | 2.24 |
| Cc1cc(O)ccc1-c1cc(C(=O)NCc2cc(C(F)(F)F)cc(C(F)(F)F)c2)[nH]n1 | 1.86 |
| Cc1cc(C)cc(NC(=S)NCCc2c[nH]c3ccccc23)c1 | 0.79 |
| COc1ccc(C2CC(c3ccccc3)=NN2C(=O)COC(=O)COc2ccccc2)cc1 (stereo unspecified) | 3.56 |
| C=CC[C@H](CC(=O)N(CCO)Cc1ccccc1)C(=O)N[C@@H](COC(=O)[C@@H](CC=C)Cc1ccc(F)cc1)Cc1ccccc1 | 3.06 |
| CCC(C)(C)c1ccc(Oc2ccc(NC(=O)COC(=O)C3=COCCO3)cc2)cc1 | 3.28 |
| COc1ccc(Cl)cc1NC(=O)CN(C)C(=O)CCCc1c[nH]c2ccccc12 | 0.4 |
| COc1ccccc1CC1(C)C(=O)Nc2ccc(OC(F)(F)F)cc21 (stereo unspecified) | 0.53 |
| CC(C)(C)OC(=O)CNC(=O)c1[nH]cnc1C(=O)N[C@@H](Cc1ccccc1)C(=O)OCc1ccccc1 | 2.08 |
| C=CCC[C@@H](Cc1ccc(F)cc1)C(=O)OC[C@H](Cc1c[nH]c2ccccc12)NC(=O)[C@@H](CC=C)CC(=O)N(CCO)Cc1ccccc1 | 3.11 |
| Cc1cc(Nc2ccccc2)n(C(=O)c2ccc(N)cc2)n1 | 0.56 |
| O=C(NCc1ccccc1)c1onc(CSc2nc3ccccc3[nH]2)c1C(=O)NCc1ccccc1 | 1.52 |
| COc1ccc(C(=O)NN2C(=O)C3C(c4ccccc4)C=CC(c4ccccc4)C3C2=O)cc1 (stereo unspecified) | 2.28 |
| N#Cc1nc(Cc2cccc3ccccc23)oc1NCc1ccc2c(c1)OCO2 | 2.25 |
| CC(C)Oc1ccc(CC(=O)NNC(=S)Nc2ccc(Br)cc2)cc1 | 0.68 |
| Cn1nc(C(F)(F)F)c(C(=O)Nc2cccc(C(F)(F)F)c2)c1SCc1ccc(Cl)cc1 | 2.65 |
| O=C(Oc1cccc(N2C(=O)C3C4c5ccccc5C(c5ccccc54)C3C2=O)c1)c1ccco1 (stereo unspecified) | 1.5 |
| COc1cc(/C=N/n2c(C)n[nH]c2=S)ccc1OCc1ccccc1 | -0.91 |
